Converted amounts (≈) assume the structure as drawn.
How the values were obtained:
human sEH [1] = target: T1, human sEH (Homo sapiens, UniProt P34913); assay: Inhibition of human sEH, kinetic fluorescent assay; type: biochemical; details: for Fold better inhibitory activity against sEH: salicylic acids vs benzoic acids 14 and 15, respectively
T1 sequence (P34913 1-555): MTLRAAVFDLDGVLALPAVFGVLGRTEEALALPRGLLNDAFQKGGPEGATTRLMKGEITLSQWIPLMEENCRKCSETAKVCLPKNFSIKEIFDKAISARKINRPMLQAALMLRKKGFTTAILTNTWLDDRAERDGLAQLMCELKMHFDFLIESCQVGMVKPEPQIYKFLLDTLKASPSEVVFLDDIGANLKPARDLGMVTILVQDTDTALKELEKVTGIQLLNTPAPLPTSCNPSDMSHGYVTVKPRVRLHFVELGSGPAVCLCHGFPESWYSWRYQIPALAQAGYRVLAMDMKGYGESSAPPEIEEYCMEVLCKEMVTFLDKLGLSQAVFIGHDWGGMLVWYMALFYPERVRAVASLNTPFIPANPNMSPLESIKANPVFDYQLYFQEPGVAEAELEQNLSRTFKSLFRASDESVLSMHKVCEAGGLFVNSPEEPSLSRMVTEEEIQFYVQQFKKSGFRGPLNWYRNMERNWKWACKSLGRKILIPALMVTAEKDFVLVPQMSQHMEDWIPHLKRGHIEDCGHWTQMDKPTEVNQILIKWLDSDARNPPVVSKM

[2] = In vitro stability with human liver S9 incubation with or without NADPH; type: in vitro ADME; details: for Parent compound remaining after the reaction / Level of the corresponding acid metabolite: human hepatic S9, 60 min; for Parent compound remaining after the reaction: with or without NADPH; for Level of the corresponding acid metabolite: metabolites 15 and 27, respectively
Chemical stability = type: physicochemical; details: 40 mM NaOH; 22 °C
Method in brief: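 The test compound was incubated in alkaline solution (40 mM NaOH) at 22 °C. Hydrolysis was followed over time as conversion to the corresponding phenol.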

[3] = Octanol/buffer partition, experimental logP; type: physicochemical; details: for Concentration in buffer: 0.1 M sodium phosphate buffer (pH 7.4) vs buffer saturated 1-octanol; for Concentration in octanol: buffer saturated 1-octanol vs 0.1 M sodium phosphate buffer (pH 7.4)
Solubility in water = type: physicochemical
[4] = Blood levels after oral administration to dog; type: in vivo; details: oral gavage 0.3 mg/kg in tri-olein rich oil
Method in brief: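 Dogs received the test compound as a single oral gavage dose of 0.3 mg/kg in tri-olein rich oil. Blood concentrations were followed over time to give concentration–time profiles.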

COX-2 = target: T2, COX-2 (Homo sapiens, UniProt P35354); assay: COX-2 fluorescent inhibitor screening assay kit; type: biochemical; details: at 10 μM
T2 sequence (P35354 18-604): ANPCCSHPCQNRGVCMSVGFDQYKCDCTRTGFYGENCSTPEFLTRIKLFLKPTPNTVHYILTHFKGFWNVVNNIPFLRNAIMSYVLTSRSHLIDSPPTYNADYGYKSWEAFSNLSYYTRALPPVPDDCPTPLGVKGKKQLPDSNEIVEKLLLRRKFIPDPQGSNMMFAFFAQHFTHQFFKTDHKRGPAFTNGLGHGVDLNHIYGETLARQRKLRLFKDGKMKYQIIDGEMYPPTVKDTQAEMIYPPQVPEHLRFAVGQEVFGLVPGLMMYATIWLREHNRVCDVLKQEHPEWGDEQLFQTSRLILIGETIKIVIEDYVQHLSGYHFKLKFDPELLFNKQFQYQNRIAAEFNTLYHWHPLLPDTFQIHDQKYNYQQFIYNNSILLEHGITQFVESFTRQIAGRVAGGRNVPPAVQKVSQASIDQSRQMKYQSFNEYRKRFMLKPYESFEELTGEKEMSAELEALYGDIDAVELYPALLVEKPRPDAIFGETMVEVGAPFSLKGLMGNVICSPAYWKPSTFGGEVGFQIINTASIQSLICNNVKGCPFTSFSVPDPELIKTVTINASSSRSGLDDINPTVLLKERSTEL

COX-1 = target: T3, COX-1 (Ovis aries, UniProt P05979); assay: COX-1 fluorescent inhibitor screening assay kit; type: biochemical; details: at 10 μM
T3 sequence (P05979 25-600): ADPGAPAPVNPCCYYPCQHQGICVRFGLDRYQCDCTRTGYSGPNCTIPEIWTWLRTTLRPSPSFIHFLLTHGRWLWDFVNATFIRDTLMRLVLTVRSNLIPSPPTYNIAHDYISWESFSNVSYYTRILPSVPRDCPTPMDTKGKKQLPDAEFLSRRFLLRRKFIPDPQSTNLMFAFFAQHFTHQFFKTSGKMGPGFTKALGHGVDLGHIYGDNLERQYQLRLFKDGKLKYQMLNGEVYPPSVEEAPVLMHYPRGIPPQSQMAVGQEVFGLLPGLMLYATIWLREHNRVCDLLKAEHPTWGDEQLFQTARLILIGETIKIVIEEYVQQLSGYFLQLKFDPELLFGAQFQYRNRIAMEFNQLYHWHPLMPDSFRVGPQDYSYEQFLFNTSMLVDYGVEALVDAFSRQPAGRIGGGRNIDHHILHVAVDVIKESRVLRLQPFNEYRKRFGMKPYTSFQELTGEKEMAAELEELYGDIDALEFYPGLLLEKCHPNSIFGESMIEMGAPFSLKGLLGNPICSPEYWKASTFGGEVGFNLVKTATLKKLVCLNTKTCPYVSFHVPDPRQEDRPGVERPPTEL

human sEH [5] = target: T1, human sEH; details: statement in words; cited from earlier work

In the case of `O=C(Nc1ccccc1O)NC12CC3CC(CC(C3)C1)C2` [Compound 2], the “Fold reduction of inhibitory potency against human sEH” value (human sEH [1]; ortho hydroxy vs non-functionalized compound 1 / meta, para isomers) is reported as “roughly 10 fold”.

For `CC(=O)Oc1ccc(NC(=O)NC23CC4CC(CC(C4)C2)C3)cc1` [Compound 10], the “Hydrolysis to the corresponding phenol 4” value ([2]; human hepatic S9, in an hour) was “hydrolyzed completely” and the “Time to complete conversion to the corresponding phenol 4” value (Chemical stability) was “less than 15 min”.

With `O=C(Nc1ccc(OC(=O)c2ccccc2)cc1)NC12CC3CC(CC(C3)C1)C2` [Compound 11] the “Parent compound remaining after the reaction” value (“Parent compound remaining” for short) [2] was 30% and the “Time to complete conversion to the corresponding phenol 4” value (Chemical stability) was “less than 15 min”.

For `COC(=O)c1ccc(NC(=O)NC23CC4CC(CC(C4)C2)C3)cc1` [Compound 13], the “Parent compound remaining” value [2] was no less than 90%, the “Level of the corresponding acid metabolite” value [2] was “below the limit of detection” and the Concentration in buffer [3] was less than 0.3 µM. The Concentration in octanol [3] was 2445 µM.

In the case of `O=C(Nc1ccc(C(=O)O)cc1)NC12CC3CC(CC(C3)C1)C2` [Compound 15], the “Fold less active towards sEH” value (human sEH [1]; vs un-substituted phenyl 1 or the corresponding ester 13) is reported as 83 fold.

With `O=C(Nc1cccc(C(=O)N2CCC(N3CCOCC3)CC2)c1)NC12CC3CC(CC(C3)C1)C2` [Compound 17] the Concentration in octanol [3] was 2720 µM and the solubility (Solubility in water; sodium phosphate buffer, pH 7.4) was 10000 µg/mL (≈ 21.4 mM).

In the case of `O=C(Nc1ccc(O)c(C(=O)O)c1)NC12CC3CC(CC(C3)C1)C2` [Compound 25], the “Fold better inhibitory activity against sEH” value (human sEH [1]) is reported as 3 fold.

For `COC(=O)c1cc(NC(=O)NC23CC4CC(CC(C4)C2)C3)ccc1O` [Compound 26], the “Fold increase in metabolic stability” value ([2]; human liver S9, compared to 12) was 10 fold.

In the case of `O=C(Nc1ccc(C(=O)O)c(O)c1)NC12CC3CC(CC(C3)C1)C2` [Compound 27], the “Fold better inhibitory activity against sEH” value (human sEH [1]) is reported as 20 fold, the Blood concentration [4] is reported as “no 27 was detected” and the Concentration in buffer [3] is reported as 39 µM. For the same compound, the Concentration in octanol [3] was 1641 µM and the “Fold more soluble in water” value (Solubility in water; compared to 17 (so in the source)) was 20 fold.

For `COC(=O)c1ccc(NC(=O)NC23CC4CC(CC(C4)C2)C3)cc1O` [Compound 28], the “Parent compound remaining” value [2] was no less than 90%, the “Level of the corresponding acid metabolite” value [2] was “below the limit of detection” and the “Inhibition of COX-2” value (COX-2) was “not able to show any inhibition”. For the same compound, the IC50 (human sEH [1]) was roughly 3 nM, the Blood concentration [4] was “higher than that of the classical sEH inhibitor AUDA” and the Concentration in buffer [3] was less than 0.3 µM. For the same compound, the Concentration in octanol [3] was 3886 µM and the “Inhibition of COX-1” value (COX-1) was “not able to show any inhibition”.

In the case of `O=C(NC12CC3CC(CC(C3)C1)C2)NC12CC3CC(CC(C3)C1)C2` [N,N′-bisadamantyl urea], the “Inhibition towards sEH” value (human sEH [5]) is listed as “strong inhibition”.

— publication PMC2900318 (Bioorganic & medicinal chemistry letters, 2009)
